Laboratory results: ChEMBL document CHEMBL1147407, “The design and synthesis of novel inhibitors of NADH:ubiquinone oxidoreductase” (Bioorg Med Chem Lett, 2004)

Experiments:
[1] = Inhibition of NADH:ubiquinone oxidoreductase from house fly (Musca domestica) flight muscles; format: tissue-based, Muscle tissue
In short: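 House fly flight-muscle complex I. Activity was measured as NADH oxidation, followed photometrically at 340 nm, with n-decylubiquinone as the electron acceptor.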

Tetranychus urticae = experiment: Acaricidal activity of a compound (300 p.p.m.) was evaluated against Tetranychus urticae infected on bean plants; format: functional

SMILES | IC50 [1] [nM] | Activity (Tetranychus urticae) [%]
CC(C)(C)c1ccc(CSc2oc3ccccc3c(=O)c2Cl)cc1 | 6 | 50
CCc1c(SCc2ccc(C(C)(C)C)cc2)oc2ccccc2c1=O | > 200 | 0
Cc1c(S(=O)(=O)Cc2ccc(C(C)(C)C)cc2)oc2ccccc2c1=O | 160 | 0
Cc1c(SCc2ccc(C(C)(C)C)cc2)oc2ccccc2c1=O | 8 | 100
Cc1c(NCc2ccc(C(C)(C)C)cc2)oc2ccccc2c1=O | 20 | 0

More lines, main results first:

IC50 [1] [nM] | SMILES | Activity (Tetranychus urticae) [%]
500 | CC(C)(C)c1ccc(CSc2cc(=O)c3ccccc3o2)cc1 | 0
10 | Cc1c(SCCc2ccc(C(C)(C)C)cc2)oc2ccccc2c1=O | 80
200 | Cc1c(NCCc2ccc(C(C)(C)C)cc2)oc2ccccc2c1=O | 0
